ChEMBL document CHEMBL5058577, “EUbOPEN Chemogenomics Library 2 (Multiplex)” (2022)

Tested on: U2OS
Test: Multiplex assay against U2OS
Type: toxicity, cell-based
Conditions: human
Outline: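 Phenotypes for tubulin, mitochondrial mass and membrane permeability are expressed as per cents of healthy-nucleus cells. Cells were stained live at seeding with Hoechst33342, BioTracker Green Microtubule Cytoskeleton Dye, MitoTracker Red and Annexin V Alexa Fluor 680, then imaged after compound addition on a CQ1 microscope at 37°C and 5% CO2. Machine-learning gating in CellPathfinder separated Hoechst high-intensity objects from normal cells, divided normal cells by nuclear state (healthy, pyknosed, fragmented) and divided pyknosed cells into mitotic or apoptotic.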

[1] = 12 h, 1 µM, compound concentration 1 uM, replicate 1
[2] = 12 h, 1 µM, compound concentration 1 uM, replicate 2
[3] = 12 h, 10 µM, compound concentration 10 uM, replicate 1
[4] = 12 h, 10 µM, compound concentration 10 uM, replicate 2
[5] = 24 h, 1 µM, compound concentration 1 uM, replicate 1
[6] = 24 h, 1 µM, compound concentration 1 uM, replicate 2
[7] = 24 h, 10 µM, compound concentration 10 uM, replicate 1
[8] = 24 h, 10 µM, compound concentration 10 uM, replicate 2
[9] = 48 h, 1 µM, compound concentration 1 uM, replicate 1
[10] = 48 h, 1 µM, compound concentration 1 uM, replicate 2
[11] = 48 h, 10 µM, compound concentration 10 uM, replicate 1
[12] = 48 h, 10 µM, compound concentration 10 uM, replicate 2

Q: With `Cc1cnc(-c2cc(N3CCN(C(=O)CCS(C)(=O)=O)CC3)ncc2Cl)c(C)c1` as the molecule, how does the “Population Apoptotic (%)” value [1] read?
A: 86%

Q: And the “Population Fragmented Nuclei (%)” value [1]?
A: 37%

Q: And the “Population Healthy Nuclei (%)” value [1]?
A: 54%

Q: And the “Population Hoechst High Intensity Objects (%)” value [1]?
A: 2%

Q: What about the “Population Membrane Permeable-Phenotype (%)” value [1] of the same molecule?
A: 10%

Q: And the “Population Mitochondria Different-Phenotype (%)” value [1]?
A: 1%

Q: And the “Population Mitotic Cells (%)” value [1]?
A: 13%

Q: And the “Population Normal (%)” value [1]?
A: 97%

Q: What about the “Population Pyknosed Nuclei (%)” value [1] of the same molecule?
A: 8%

Q: What about the “Population Tubulin-Different-Phenotype (%)” value [1] of the same molecule?
A: 2%

Q: And the “Total Cell Count” value [1]?
A: 183

Q: What about the “Population Apoptotic (%)” value [2] of the same molecule?
A: 100%

Q: What about the “Population Fragmented Nuclei (%)” value [2] of the same molecule?
A: 18%

Q: What about the “Population Healthy Nuclei (%)” value [2] of the same molecule?
A: 73%

Q: And the “Population Hoechst High Intensity Objects (%)” value [2]?
A: 1%

Q: And the “Population Mitochondria Different-Phenotype (%)” value [2]?
A: 7%

Q: And the “Population Mitotic Cells (%)” value [2]?
A: 0%

Q: What about the “Population Normal (%)” value [2] of the same molecule?
A: 98%

Q: And the “Population Tubulin-Different-Phenotype (%)” value [2]?
A: 7%

Q: What about the “Total Cell Count” value [2] of the same molecule?
A: 111

Q: And the “Population Apoptotic (%)” value [3]?
A: 85%

Q: And the “Population Fragmented Nuclei (%)” value [3]?
A: 24%

Q: What about the “Population Healthy Nuclei (%)” value [3] of the same molecule?
A: 67%

Q: And the “Population Hoechst High Intensity Objects (%)” value [3]?
A: 1%

Q: And the “Population Membrane Permeable-Phenotype (%)” value [3]?
A: 4%

Q: What about the “Population Mitochondria Different-Phenotype (%)” value [3] of the same molecule?
A: 3%

Q: What about the “Population Mitotic Cells (%)” value [3] of the same molecule?
A: 14%

Q: What about the “Population Normal (%)” value [3] of the same molecule?
A: 98%

Q: What about the “Population Pyknosed Nuclei (%)” value [3] of the same molecule?
A: 8%

Q: What about the “Population Tubulin-Different-Phenotype (%)” value [3] of the same molecule?
A: 1%

Q: And the “Total Cell Count” value [3]?
A: 258

Q: What about the “Population Apoptotic (%)” value [4] of the same molecule?
A: 75%

Q: And the “Population Fragmented Nuclei (%)” value [4]?
A: 17%

Q: What about the “Population Healthy Nuclei (%)” value [4] of the same molecule?
A: 73%

Q: And the “Population Membrane Permeable-Phenotype (%)” value [4]?
A: 20%

Q: And the “Population Mitochondria Different-Phenotype (%)” value [4]?
A: 7%

Q: And the “Population Mitotic Cells (%)” value [4]?
A: 25%

Q: What about the “Population Pyknosed Nuclei (%)” value [4] of the same molecule?
A: 9%

Q: What about the “Population Tubulin-Different-Phenotype (%)” value [4] of the same molecule?
A: 15%

Q: What about the “Total Cell Count” value [4] of the same molecule?
A: 88

Q: And the “Population Apoptotic (%)” value [5]?
A: 80%

Q: And the “Population Fragmented Nuclei (%)” value [5]?
A: 30%

Q: And the “Population Healthy Nuclei (%)” value [5]?
A: 62%

Q: And the “Population Hoechst High Intensity Objects (%)” value [5]?
A: 2%

Q: What about the “Population Membrane Permeable-Phenotype (%)” value [5] of the same molecule?
A: 5%

Q: What about the “Population Mitochondria Different-Phenotype (%)” value [5] of the same molecule?
A: 3%

Q: What about the “Population Mitotic Cells (%)” value [5] of the same molecule?
A: 20%

Q: What about the “Population Normal (%)” value [5] of the same molecule?
A: 97%

Q: What about the “Population Pyknosed Nuclei (%)” value [5] of the same molecule?
A: 6%

Q: And the “Population Tubulin-Different-Phenotype (%)” value [5]?
A: 2%

Q: And the “Total Cell Count” value [5]?
A: 220

Q: And the “Population Apoptotic (%)” value [6]?
A: 90%

Q: What about the “Population Fragmented Nuclei (%)” value [6] of the same molecule?
A: 17%

Q: What about the “Population Healthy Nuclei (%)” value [6] of the same molecule?
A: 75%

Q: What about the “Population Membrane Permeable-Phenotype (%)” value [6] of the same molecule?
A: 8%

Q: And the “Population Mitochondria Different-Phenotype (%)” value [6]?
A: 5%

Q: And the “Population Mitotic Cells (%)” value [6]?
A: 10%

Q: What about the “Population Pyknosed Nuclei (%)” value [6] of the same molecule?
A: 7%

Q: And the “Population Tubulin-Different-Phenotype (%)” value [6]?
A: 8%

Q: And the “Total Cell Count” value [6]?
A: 136

Q: What about the “Population Apoptotic (%)” value [7] of the same molecule?
A: 80%

Q: And the “Population Fragmented Nuclei (%)” value [7]?
A: 20%

Q: And the “Population Healthy Nuclei (%)” value [7]?
A: 74%

Q: And the “Population Hoechst High Intensity Objects (%)” value [7]?
A: 2%

Q: And the “Population Membrane Permeable-Phenotype (%)” value [7]?
A: 4%

Q: And the “Population Mitochondria Different-Phenotype (%)” value [7]?
A: 2%

Q: What about the “Population Mitotic Cells (%)” value [7] of the same molecule?
A: 20%

Q: And the “Population Normal (%)” value [7]?
A: 97%

Q: And the “Population Pyknosed Nuclei (%)” value [7]?
A: 4%

Q: And the “Population Tubulin-Different-Phenotype (%)” value [7]?
A: 0%

Q: What about the “Total Cell Count” value [7] of the same molecule?
A: 309

Q: And the “Population Apoptotic (%)” value [8]?
A: 85%

Q: And the “Population Fragmented Nuclei (%)” value [8]?
A: 21%

Q: What about the “Population Healthy Nuclei (%)” value [8] of the same molecule?
A: 64%

Q: And the “Population Hoechst High Intensity Objects (%)” value [8]?
A: 0%

Q: What about the “Population Membrane Permeable-Phenotype (%)” value [8] of the same molecule?
A: 18%

Q: What about the “Population Mitochondria Different-Phenotype (%)” value [8] of the same molecule?
A: 1%

Q: What about the “Population Mitotic Cells (%)” value [8] of the same molecule?
A: 14%

Q: What about the “Population Normal (%)” value [8] of the same molecule?
A: 99%

Q: What about the “Population Pyknosed Nuclei (%)” value [8] of the same molecule?
A: 13%

Q: And the “Population Tubulin-Different-Phenotype (%)” value [8]?
A: 7%

Q: And the “Total Cell Count” value [8]?
A: 103

Q: And the “Population Apoptotic (%)” value [9]?
A: 78%

Q: And the “Population Fragmented Nuclei (%)” value [9]?
A: 29%

Q: What about the “Population Healthy Nuclei (%)” value [9] of the same molecule?
A: 63%

Q: And the “Population Hoechst High Intensity Objects (%)” value [9]?
A: 0%

Q: And the “Population Membrane Permeable-Phenotype (%)” value [9]?
A: 3%

Q: And the “Population Mitochondria Different-Phenotype (%)” value [9]?
A: 2%

Q: And the “Population Mitotic Cells (%)” value [9]?
A: 21%

Q: And the “Population Normal (%)” value [9]?
A: 99%

Q: And the “Population Pyknosed Nuclei (%)” value [9]?
A: 7%

Q: What about the “Population Tubulin-Different-Phenotype (%)” value [9] of the same molecule?
A: 1%

Q: And the “Total Cell Count” value [9]?
A: 325

Q: And the “Population Apoptotic (%)” value [10]?
A: 95%

Q: What about the “Population Fragmented Nuclei (%)” value [10] of the same molecule?
A: 15%

Q: What about the “Population Healthy Nuclei (%)” value [10] of the same molecule?
A: 73%

Q: What about the “Population Hoechst High Intensity Objects (%)” value [10] of the same molecule?
A: 1%

Q: What about the “Population Membrane Permeable-Phenotype (%)” value [10] of the same molecule?
A: 4%

Q: What about the “Population Mitochondria Different-Phenotype (%)” value [10] of the same molecule?
A: 5%

Q: And the “Population Mitotic Cells (%)” value [10]?
A: 5%

Q: And the “Population Normal (%)” value [10]?
A: 98%

Q: And the “Population Pyknosed Nuclei (%)” value [10]?
A: 10%

Q: What about the “Population Tubulin-Different-Phenotype (%)” value [10] of the same molecule?
A: 3%

Q: What about the “Total Cell Count” value [10] of the same molecule?
A: 184

Q: What about the “Population Apoptotic (%)” value [11] of the same molecule?
A: 94%

Q: And the “Population Fragmented Nuclei (%)” value [11]?
A: 11%

Q: What about the “Population Healthy Nuclei (%)” value [11] of the same molecule?
A: 80%

Q: What about the “Population Hoechst High Intensity Objects (%)” value [11] of the same molecule?
A: 1%

Q: And the “Population Membrane Permeable-Phenotype (%)” value [11]?
A: 4%

Q: What about the “Population Mitochondria Different-Phenotype (%)” value [11] of the same molecule?
A: 2%

Q: And the “Population Mitotic Cells (%)” value [11]?
A: 5%

Q: What about the “Population Normal (%)” value [11] of the same molecule?
A: 98%

Q: And the “Population Pyknosed Nuclei (%)” value [11]?
A: 7%

Q: What about the “Population Tubulin-Different-Phenotype (%)” value [11] of the same molecule?
A: 2%

Q: What about the “Total Cell Count” value [11] of the same molecule?
A: 485

Q: What about the “Population Apoptotic (%)” value [12] of the same molecule?
A: 100%

Q: What about the “Population Fragmented Nuclei (%)” value [12] of the same molecule?
A: 22%

Q: What about the “Population Healthy Nuclei (%)” value [12] of the same molecule?
A: 71%

Q: What about the “Population Hoechst High Intensity Objects (%)” value [12] of the same molecule?
A: 3%

Q: What about the “Population Membrane Permeable-Phenotype (%)” value [12] of the same molecule?
A: 13%

Q: And the “Population Mitochondria Different-Phenotype (%)” value [12]?
A: 7%

Q: And the “Population Mitotic Cells (%)” value [12]?
A: 0%

Q: What about the “Population Normal (%)” value [12] of the same molecule?
A: 96%

Q: And the “Population Pyknosed Nuclei (%)” value [12]?
A: 5%

Q: And the “Population Tubulin-Different-Phenotype (%)” value [12]?
A: 7%

Q: What about the “Total Cell Count” value [12] of the same molecule?
A: 141
